Results of several laboratories.
Compare with care: the assays were run in different laboratories.
MET M1250T: Hepatocyte growth factor receptor (MET, Homo sapiens, UniProt P08581, M1250T)

For Cc1cc(NC(=O)c2cccc3cc(-c4cccc5[nH]nc(N)c45)ccc23)ccc1F, the activity vs control was 113% (MET M1250T; enzyme activity; inhibitor; 0.1 µM).
CNC(=O)c1cc2c(Oc3ccc(NC(=O)C4(C(=O)Nc5ccc(F)cc5)CC4)cc3)ccnc2cc1OC has an inhibition of 99% (Hepatocyte growth factor receptor (MET, Homo sapiens, UniProt P08581, Y1230H); enzyme activity; inhibitor; radiometric; 1 µM).
O=C(NCCCC1CCCCC1)c1ccc(CNC(=O)c2cnn(-c3ccccc3)c2C(F)(F)F)cc1 gave a remaining binding of 76% (MET M1250T; cell-free assay; competition with immobilised ligand; 0.1 µM).
F[C@@H]1CCN(c2nccc(-c3cnn4ncccc34)n2)C1 gave a remaining binding of 100% (MET M1250T; binding; 1 µM).
The remaining signal of Cc1ccc(NC(=O)c2ccc(C)c(C(F)(F)F)c2)cc1C#Cc1nn(C2CCC(O)CC2)c2ncnc(N)c12 (stereo not drawn) is reported as 103% (Hepatocyte growth factor receptor (MET, Homo sapiens, UniProt P08581, D1228N); cell-free assay; 10 µM).
CN([C@@H]1CCc2c(CC(=O)O)c3cc(S(C)(=O)=O)ccc3n2C1)S(=O)(=O)c1ccc(F)cc1 has a remaining binding of 100% (Hepatocyte growth factor receptor (MET, Homo sapiens, UniProt P08581, Y1235D); cell-free assay; competition with immobilised ligand; 1 µM).
For Cc1cnc(NC2CCOCC2)nc1-n1cnc(C(=O)NC(CN)c2cc(F)cc(Cl)c2)c1 (stereo not drawn), the remaining activity was 97% (Hepatocyte growth factor receptor (MET, Homo sapiens, UniProt P08581, Y1230D); enzyme activity; inhibitor; radiometric; 1 µM).
O=S(=O)(NC1CCC(c2cc(F)ccc2F)(S(=O)(=O)c2ccc(Cl)cc2)CC1)C(F)(F)F (stereo not drawn) gave a remaining binding of 100% (Hepatocyte growth factor receptor (MET, Homo sapiens, UniProt P08581); cell-free assay; competition with immobilised ligand; 1 µM).
For N[C@H]1CCN(c2nccc(-c3cnn4ncccc34)n2)C1, the remaining binding was 100% (MET M1250T; binding; 1 µM).
